Results reported in ChEMBL document CHEMBL4368901 (J Med Chem, 2019).
Activity calls are given as the source filed them. The calls are words filed in the database; no cut-off is given here.

Assays:
[1] = Drug level in tumor of mouse H22 cells transplanted ICR mouse at 10 mg/kg, sc administered once daily for 10 consecutive days by HPLC analysis; format: ADME, organism-based, Neoplasm; conditions: in vivo
Outline: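 Compound accumulation was measured in end-point tumours from H22-bearing ICR mice after once-daily subcutaneous 10 mg/kg dosing, 10 injections. Tumour content was analysed by HPLC.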

[2] = test system: H22; assay: Antitumor activity against mouse H22 cells transplanted in ICR mouse assessed as induction of tumor deterioration at 10 mg/kg, sc administered once daily for 10 consecutive days by hematoxylin and eosin staining-based assay; format: functional, organism-based
[3] = test system: A549; assay: Antiproliferative activity against human A549 cells after 5 days by EZMTT reagent-based assay; format: functional, cell-based; conditions: A549, 120 h
[4] = Metabolic stability in ICR mouse blood after 2 hrs by HPLC analysis; format: ADME, tissue-based
Outline: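 Compound was incubated in blood for 2 h and its remaining concentration was quantified by HPLC.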

[5] = test system: H22; assay: Antitumor activity against mouse H22 cells transplanted in ICR mouse assessed as induction of foam-like histiocytic reaction at tumor region at 10 mg/kg, sc administered once daily for 10 consecutive days by hematoxylin and eosin staining-based assay; format: functional, organism-based
[6] = molecular target: T1, Glutaminase kidney isoform, mitochondrial (Homo sapiens, UniProt O94925); assay: Inhibition of human KGA preincubated for 15 to 30 mins followed by substrate addition and measured after 3 to 4 hrs by GDH-EZMTT reagent-based GDH coupled assay
T1 sequence (O94925 whole entry): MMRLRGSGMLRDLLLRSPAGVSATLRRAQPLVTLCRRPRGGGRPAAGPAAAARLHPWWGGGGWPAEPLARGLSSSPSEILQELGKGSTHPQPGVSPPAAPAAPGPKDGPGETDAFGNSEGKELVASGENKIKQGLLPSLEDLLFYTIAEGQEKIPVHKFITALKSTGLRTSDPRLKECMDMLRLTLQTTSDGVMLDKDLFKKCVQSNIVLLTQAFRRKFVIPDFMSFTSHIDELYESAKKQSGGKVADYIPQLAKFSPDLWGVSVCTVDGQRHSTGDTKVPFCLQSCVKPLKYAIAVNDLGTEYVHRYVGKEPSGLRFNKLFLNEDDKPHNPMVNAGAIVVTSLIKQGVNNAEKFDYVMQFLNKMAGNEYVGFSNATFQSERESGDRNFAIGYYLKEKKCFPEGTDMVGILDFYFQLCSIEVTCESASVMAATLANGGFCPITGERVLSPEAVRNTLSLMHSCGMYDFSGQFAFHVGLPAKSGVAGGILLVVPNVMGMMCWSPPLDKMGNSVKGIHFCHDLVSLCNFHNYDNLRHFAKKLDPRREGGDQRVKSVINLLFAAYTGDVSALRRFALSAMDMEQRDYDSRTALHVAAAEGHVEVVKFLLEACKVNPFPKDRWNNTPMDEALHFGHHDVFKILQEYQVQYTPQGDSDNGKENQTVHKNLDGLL

[7] = Retention time of compound in mouse liver microsomes at 50 uM by LC-MS/MS analysis; format: ADME, Microsome
[8] = Metabolic stability in mouse liver microsomes at 50 uM after 4 hrs in presence of NADPH by HPLC analysis; format: ADME, Microsome; conditions: read-out: Stability
Outline: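 Compound was incubated with mouse liver microsomes for 4 h, with coumarin as the control. The remaining level was quantified by HPLC using UV absorbance at 254 nm.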

[9] = test system: HCT-116; assay: Antiproliferative activity against human HCT116 cells after 5 days by EZMTT reagent-based assay; format: functional, cell-based; conditions: HCT-116, 120 h
[10] = test system: H22; assay: Antiproliferative activity against mouse H22 cells after 5 days by EZMTT reagent-based assay relative to control; format: functional
[11] = test system: H22; assay: Antitumor activity against mouse H22 cells transplanted in ICR mouse assessed as induction of inflammatory cell infiltration at tumor region at 10 mg/kg, sc administered once daily for 10 consecutive days by hematoxylin and eosin staining-based assay; format: functional, organism-based
[12] = test system: H22; assay: Antitumor activity against mouse H22 cells transplanted in ICR mouse assessed as induction of scattered deformed nuclei at tumor region at 10 mg/kg, sc administered once daily for 10 consecutive days by hematoxylin and eosin staining-based assay; format: functional, organism-based
[13] = test system: CAKI-1; assay: Antiproliferative activity against human Caki1 cells after 5 days by EZMTT reagent-based assay; format: functional, cell-based; conditions: CAKI-1, 120 h
[14] = test system: H22; assay: Antitumor activity against mouse H22 cells transplanted in ICR mouse assessed as induction of fibrous hyperplasia at tumor region at 10 mg/kg, sc administered once daily for 10 consecutive days by hematoxylin and eosin staining-based assay; format: functional, organism-based
[15] = test system: HCT-116; assay: Antiproliferative activity against human HCT116 cells after 5 days by EZMTT reagent-based assay relative to control; format: functional
[16] = test system: H22; assay: Antiproliferative activity against mouse H22 cells after 5 days by EZMTT reagent-based assay; format: functional, cell-based; conditions: H22, 120 h
[17] = test system: H22; assay: Antitumor activity against mouse H22 cells transplanted in ICR mouse assessed as reduction in tumor weight at 10 mg/kg, sc administered once daily for 10 consecutive days relative to control; format: functional; set-up: scale not given: the % may be the effect or the level left
Outline: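 H22 liver cancer model in young SPF ICR mice, n=10 per group. Compound given subcutaneously once daily at 10 mg/kg, 10 injections; the control group received N.S. End-point tumour size and weight, body weight and survival were recorded. Treated groups were compared with control by unpaired t test.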

[18] = Inhibition of GDH (unknown origin) using NADP+ and glutamate as substrate preincubated for 0.5 hrs followed by substrate addition and measured after 1 hr by EZMTT reagent-based UV-Vis absorbance assay; set-up: species or system Homo sapiens
[19] = test system: A549; assay: Antiproliferative activity against human A549 cells after 5 days by EZMTT reagent-based assay relative to control; format: functional
[20] = test system: CAKI-1; assay: Antiproliferative activity against human Caki1 cells after 5 days by EZMTT reagent-based assay relative to control; format: functional
[21] = Drug uptake in human Caki1 cells after 24 hrs using gold nanoparticles by microspectrometric based Raman spectra assay; format: ADME, cell-based; conditions: caki-1, 24 h
Outline: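 Compound was premixed 1:1 with nanogold particles, at up to 2 µM. Glutamine-dependent Caki-1 cells were treated for 3, 9, 16 and 24 h, then SERS spectra were collected. Signal at 1352 cm^-1 served as the compound marker for cellular concentration.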

[22] = Drug uptake in human Caki1 cells up to 2 uM after 24 hrs without gold nanoparticles by microspectrometric analysis based Raman spectra assay; format: ADME, cell-based; conditions: caki-1, 24 h
[23] = test system: A549; assay: Induction of ROS generation in human A549 cells at 10 uM after 12 hrs by DCFH-DA staining-based fluorescence microscopic analysis; format: functional, cell-based
Outline: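 A549 cells were seeded at 10000 per well and exposed to compound at 0, 3 or 10 µM for 12 h. ROSUP at 100 µg/ml served as the positive control, alongside untreated cells. ROS was then assessed.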

[24] = Solubility of compound; format: physicochemical

SMILES	IC50 [3] [µM]	IC50 [6] [µM]	IC50 [18] [µM]	Imax [19] [%]	other results
COc1ccc2c(c1)c(CC(=O)Nc1nnc(CCCCc3ccc(NC(=O)Cc4cccc(OC(F)(F)F)c4)nn3)[se]1)cn2C	0.01	0.01	> 13	90	Drug uptake [1]: Active; Activity [2]: Active; Stability [4]: Stable; Activity [5]: Active; Retention_time [7]: 10.7 min; remaining at 4 h, 50 µM [8]: 30%; IC50 [9]: 0.02 µM; Imax [10]: 70%; Activity [11]: Active; Activity [12]: Active; IC50 [13]: 0.02 µM; Activity [14]: Active; Imax [15]: 92%; IC50 [16]: 4.05 µM; Activity [17]: 40%; Imax [20]: 90%
O=c1c2ccccc2[se]n1CCCCCCn1[se]c2ccccc2c1=O	–	–	–	–	IC50 [9]: 2.17 µM; Imax [10]: 100%; IC50 [13]: 1.29 µM; Imax [15]: 100%; IC50 [16]: 0.84 µM; Imax [20]: 100%
Cn1cc(CC(=O)Nc2nnc(CCSCCc3nnc(NC(=O)Cc4cn(C)c5ccccc45)[se]3)[se]2)c2ccccc21	0.11	–	> 13	81	IC50 [9]: 0.32 µM; Drug uptake [21]: Dose-dependent effect; Imax [10]: 71%; IC50 [13]: 0.4 µM; Imax [15]: 94%; IC50 [16]: 1.38 µM; Drug uptake [22]: Not Active; Imax [20]: 87%
c1ccc(CNc2nnc(CCSCCc3nnc(NCc4ccccc4)[se]3)[se]2)cc1	> 13	> 13	> 13	0	–
Nc1nnc(CCCCc2nnc(NC(=O)Cc3ccccc3)s2)s1	> 13	> 13	> 13	0	–
Cn1cc(CC(=O)Nc2nnc(CCSCCc3nnc(N)[se]3)[se]2)c2ccccc21	> 13	1.1	> 13	–	Drug uptake [21]: Dose-dependent effect; Drug uptake [22]: Not Active
O=C(Cc1ccccc1)Nc1nnc(CCSCCc2nnc(NC(=O)Cc3ccccc3)[se]2)[se]1	0.23	–	> 13	82	–
Nc1nnc(CCSCCc2nnc(NC(=O)Cc3ccccc3)[se]2)[se]1	> 13	2.8	> 13	–	–
c1ccc(CCNc2nnc(CCSCCc3nnc(NCCc4ccccc4)[se]3)[se]2)cc1	> 13	> 13	> 13	0	–
Cn1cc(CC(=O)Nc2nnc(CCSCCc3nnc(NC(=O)Cc4cn(C)c5ccccc45)s3)s2)c2ccccc21	2.9	–	> 13	80	IC50 [9]: 2.2 µM; Drug uptake [21]: Dose-dependent effect; Imax [10]: 42%; IC50 [13]: 3.92 µM; Imax [15]: 93%; IC50 [16]: > 10 µM; Drug uptake [22]: Not Active; Imax [20]: 85%
Cn1ccc(CC(=O)Nc2nnc(CCSCCc3nnc(N)s3)s2)c1	> 13	5.1	> 13	–	–
Nc1nnc(CCSCCc2nnc(NC(=O)C34CC5CC(CC(C5)C3)C4)[se]2)[se]1	> 13	8	> 13	0	–
Cn1ccc(CC(=O)Nc2nnc(CCSCCc3nnc(NC(=O)Cc4ccn(C)c4)s3)s2)c1	2.2	–	> 13	80	–
COc1ccc(Nc2nnc(CCSCCc3nnc(Nc4ccc(OC)cc4)[se]3)[se]2)cc1	> 13	> 13	> 13	0	–
O=C(Cc1ccccc1)Nc1nnc(CCSCCc2nnc(NC(=O)Cc3ccccc3)s2)s1	0.42	–	> 13	72	IC50 [9]: 0.54 µM; Imax [10]: 29%; IC50 [13]: 1.16 µM; Imax [15]: 69%; Imax [20]: 73%
Cn1cc(CC(=O)Nc2nnc(CCCCc3ccc(NC(=O)Cc4cccc(OC(F)(F)F)c4)nn3)[se]2)c2ccccc21	0.017	–	> 13	80	IC50 [9]: 0.009 µM; Imax [10]: 10%; IC50 [13]: 0.014 µM; Imax [15]: 92%; IC50 [16]: > 10 µM; Imax [20]: 90%
O=C(Nc1nnc(CCSCCc2nnc(NC(=O)C34CC5CC(CC(C5)C3)C4)[se]2)[se]1)C12CC3CC(CC(C3)C1)C2	> 13	1.7	> 13	0	–
O=c1ccc2ccccc2o1 [COUMARIN]	–	–	–	–	remaining at 4 h, 50 µM [8]: 14%
Cn1cc(CC(=O)Nc2nnc(CCSCCc3nnc(N)s3)s2)c2ccccc21	> 13	1.4	> 13	–	–
O=C(Cc1cccc(OC(F)(F)F)c1)Nc1ccc(CCCCc2nnc(NC(=O)Cn3cc(F)c(=O)[nH]c3=O)[se]2)nn1	0.46	0.02	> 13	91	Activity [23]: Active
Nc1nnc(CCSCCc2nnc(NC(=O)Cc3ccccc3)s2)s1	> 13	–	> 13	–	–
O=C(Cc1ccccc1)Nc1nnc(CCCCc2nnc(NC(=O)Cc3ccccc3)s2)s1	> 13	–	> 13	0	solubility [24]: Insoluble
Nc1nnc(CCSCCc2nnc(NC(=O)CC34CC5CC(CC(C5)C3)C4)[se]2)[se]1	5	0.3	> 13	60	–
Cn1ccc(CC(=O)Nc2nnc(CCSCCc3nnc(NC(=O)Cc4ccn(C)c4)[se]3)[se]2)c1	1	–	> 13	82	–
Cn1ccc(CC(=O)Nc2nnc(CCSCCc3nnc(N)[se]3)[se]2)c1	> 13	2.1	> 13	–	–
